Test results from ChEMBL document CHEMBL4118110, “The identification of inhibitory compounds of Rickettsia prowazekii methionine aminopeptidase for antibacterial applications” (Bioorg Med Chem Lett, 2018).

assay: (§1) Inhibition of Rickettsia prowazekii N-terminal His6-tagged methionine aminopeptidase 1 expressed in Escherichia coli DLB3 Rosetta cells using Met-AMC as substrate preincubated for 1 hr followed by 30 mins incubation after substrate addition measured after 90 mins in presence of MnCl2 by fluorescence assay
How it was run: (§2)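 Recombinant R. prowazekii MetAP with Mn(II) as the metal cofactor. Met-AMC substrate; release of free AMC is followed by fluorescence (excitation 360 nm, emission 460 nm). Activity is the slope of fluorescence versus time, compared with an uninhibited control.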

SMILES	IC50
Cc1n[nH]c(SCC(=O)c2cccc([N+](=O)[O-])c2)n1	1.2 µM
Nc1nnc(SCCC(=O)OC2CCCCC2)[nH]1	9.4 µM

assay: as §1, with “cells at 10 uM” for “cells”, “assay relative to control” for “assay”; how it was run: as §2

SMILES	inhibition
NC(=O)c1nc(-c2ccccc2)oc1Cl	4 to 59%
COc1ccc(OCCSc2n[nH]c(N)n2)cc1	27 to 32%
O=C(O)c1ccc(S(=O)(=O)Cl)s1	2 to 36%
Cc1ccccc1NC(=O)CSc1nnc[nH]1	26 to 64%
CCc1n[nH]c(SCC(=O)c2cc(C)ccc2C)n1	11 to 43%
Cc1c(C(=O)O)sc2nc(CN(C)C)[nH]c(=O)c12	20 to 25%
O=C(O)c1nn(-c2ccccc2)c(=O)c2ccccc12	21 to 44%
Cc1ccc(NC(=O)CSc2nnc[nH]2)c(C)c1	25 to 66%
CCc1n[nH]c(SCC(=O)c2cccc([N+](=O)[O-])c2)n1	16 to 44%
Cc1cccc(CSc2nnc(N)[nH]2)c1	27 to 46%
O=C(CSc1nnc(-c2ccco2)[nH]1)c1ccccc1	17 to 22%
NC(=O)c1ccccc1N	1 to 33%
CCc1nnc(SCC(=O)c2ccc(F)cc2)[nH]1	2 to 13%
C=CCn1cnc2sc(C(=O)O)c(C)c2c1=O	8 to 20%
CC(C)c1ccc2nc(-c3ccccn3)cc(C(=O)O)c2c1	18 to 56%
CCN1CCN(Cc2ccc(O)c3ncccc23)CC1	20 to 39%
CC(C)(C)C1CCc2n[nH]c(C(=O)O)c2C1 (centres undefined)	1 to 41%
Cc1c(C(=O)O)sc2ncn(CC(=O)O)c(=O)c12	2 to 44%
Nc1ccccc1-c1nnc2n1CCCCC2	5 to 46%
CC(N)c1nnc(-c2ccccc2)o1 (centres undefined)	1 to 32%
O=C(O)c1cc([N+](=O)[O-])c(Cl)s1	7 to 63%
Cc1nc(C(=O)O)c(-c2ccccc2F)s1	26 to 31%
CCc1nnc(SCC(=O)c2ccc(OC)cc2)[nH]1	1 to 22%

SMILES	inhibition
Nc1nnc(SCCOc2ccc(Cl)cc2)[nH]1	31 to 32%
COc1ccc(OCc2ccc(C(=O)O)o2)cc1	1 to 37%
O=c1[nH]c2cc(Cl)ccc2n(Cc2ccccc2)c1=O	1 to 62%
Cc1ccc(Sc2ccc(C(=O)O)o2)cc1	27 to 62%
CC(N)c1ncc(-c2ccc(F)cc2)o1 (centres undefined)	46 to 50%
Sc1nnc(-c2ccc(Br)cc2)[nH]1	33 to 61%
COc1ccccc1NC(=O)CSc1nnc(C)[nH]1	1 to 15%
Nc1nnc(SCC(=O)OCc2ccccc2)[nH]1	20 to 34%
O=c1cc(CN2CCCCCC2)occ1O	32 to 44%
O=C1CCC(c2ccccc2O)=NN1	51 to 54%
COCCn1cnc2sc(C(=O)O)c(C)c2c1=O	20 to 24%
Cc1n[nH]c(SCc2ccc([N+](=O)[O-])cc2)n1	1 to 38%
Cc1nnc(C(N)c2ccccc2)o1 (centres undefined)	5 to 8%
CC(C)OC(=O)CSc1nnc(N)[nH]1	23 to 38%
Cc1n[nH]c(SCC(=O)NCCc2ccccc2)n1	1 to 18%
Nc1n[nH]c(SCC(=O)c2ccc([N+](=O)[O-])cc2)n1	19 to 53%
CC(C)c1ccc(C(=O)CSc2nc[nH]n2)cc1	1 to 32%
Nc1nnc(SCC(=O)OC2CCCCC2)[nH]1	60 to 68%
NNC(=O)COc1cccc(Br)c1	1 to 45%
CC(Sc1nnc(N)[nH]1)C(=O)OCc1ccccc1 (centres undefined)	37 to 54%
Cc1cc(C)c(C(=O)O)c(O)n1	44 to 52%
CCOC(=O)C(C)Sc1nnc(N)[nH]1 (centres undefined)	36 to 55%
O=C(O)c1cn(-c2ccccc2)nn1	1 to 47%

SMILES	inhibition
O=C(O)c1ccc(COc2ccccc2F)o1	5 to 46%
CC(C)c1ccc(CSc2nnc(N)[nH]2)cc1	48 to 90%
Cc1c(C(=O)O)sc2nc3n(c(=O)c12)CCC3	34 to 50%
Oc1ccc(Br)cc1-c1nnco1	1 to 14%
COc1ccc(N2C(=O)CCC2=O)cc1S(=O)(=O)Nc1cccc2cccnc12	14 to 36%
Nc1cccc(-c2cnc(-c3ccccn3)s2)c1	30 to 36%
Cc1nc2sc(C(=O)O)c(C)c2c(=O)[nH]1	11 to 18%
COC(=O)c1ccc(CSc2nc[nH]n2)o1	30 to 59%
Nc1nnc(SCC(=O)OCCCc2ccccc2)[nH]1	44 to 62%
Cc1cc(C)nc(SCc2ccc(C(=O)O)o2)n1	9 to 11%
O=C(O)c1nn(-c2ccccc2)c2c1CCC2	45 to 51%
Cc1nc(-c2ccccn2)sc1C(=O)N1CCCCC1	15 to 20%
Nc1n[nH]c(SCc2ccc(Br)cc2)n1	28 to 36%
CC(C)(Oc1ccc(Cl)cc1)C(=O)NN	42 to 46%
O=C(O)c1csc(Cc2ccccc2)n1	1 to 67%
O=C(O)c1cc(Br)c(Br)s1	30 to 64%
CC(=O)c1c(C(=O)O)nn(-c2ccc(Cl)cc2)c1C	17 to 20%
CCn1nc(C(=O)O)c2ccccc2c1=O	19 to 26%
CCc1nnc(SCC(=O)c2ccc(Cl)cc2)[nH]1	9 to 23%
Cc1ccc(-c2cc(C(=O)O)nn2C)cc1	42 to 45%
CN(C)C(=O)CSc1nnc(-c2ccncc2)[nH]1	21 to 44%
Nc1nnc(SCc2ccc(F)cc2)[nH]1	1 to 18%
CN(C)Cc1c(C(=O)O)nc2ccccn12	11 to 20%

SMILES	inhibition
O=C(O)c1ccc(-c2ccccc2Cl)s1	1 to 48%
CCc1nnc(SCC(=O)OC)[nH]1	6 to 25%
Cc1c(C(=O)O)sc2[nH]c(=S)[nH]c(=O)c12	45 to 46%
Cc1cc(O)c2c(c1Cl)C(=O)C=CC2=O	31 to 66%
CC(C)CNC(=O)c1ccc2[nH]c(=O)c(=O)[nH]c2c1	35 to 44%
O=C(O)c1cnc2c(ccc3ccccc32)c1O	22 to 43%
COc1cccc(-c2nnc(CN)o2)c1	1 to 33%
CCOC(=O)CSc1nnc(CC)[nH]1	6 to 22%
COc1cc(C=O)ccc1OCc1ccc(C(=O)O)o1	36 to 53%
O=C(O)c1ccc(Sc2ccc(Br)cc2)o1	1 to 48%
O=C(CSc1nnc(-c2ccco2)[nH]1)N1CCCCC1	1 to 48%
CCOC(=O)CSc1nnc(-c2ccncc2)[nH]1	1 to 59%
O=C(O)c1ccc(S(=O)(=O)c2ccccc2)s1	29 to 65%
Oc1ccc(-c2ccc(F)cc2)nn1	44 to 66%
COc1ccccc1OCc1ccc(C(=O)O)o1	6 to 17%
Oc1ccc2nc(-c3ccccn3)oc2c1	1 to 43%
c1ccc(-c2nc3ccccc3[nH]2)nc1	1 to 35%
O=C(O)c1ccc(CSc2ccc(Cl)cc2)o1	20 to 28%
Cc1c(C(=O)O)sc2ncn(C)c(=O)c12	9 to 47%
CCSc1nnc([C@@H]2CCCN2)o1	1 to 34%
O=C(O)c1ccc(-c2cc(Cl)ccc2Cl)o1	1 to 57%
O=C(O)c1ccc(CSc2ccccc2)o1	5 to 34%
COC(=O)CSc1nnc(-c2ccco2)[nH]1	13 to 27%

SMILES	inhibition
Cc1ccc2nc(-c3ccccn3)cc(C(=O)O)c2c1	28%
CCc1n[nH]c(SCc2ccc([N+](=O)[O-])cc2)n1	1 to 27%
Nc1[nH]n(-c2ccccc2)c(=O)c1C1=NCCCCC1	2 to 35%
C1=C(c2ccccc2)Nc2ncnn2C1c1ccco1 (centres undefined)	23 to 32%
CN(C)C(=O)CSc1n[nH]c(-c2ccco2)n1	1 to 3%
Cc1ccc(C(=O)NN)cc1	1 to 34%
CC(C)N(C(=O)CSc1nnc(N)[nH]1)c1ccccc1	24 to 64%
O=C(O)C(Sc1nnc[nH]1)c1ccccc1 (centres undefined)	3 to 41%
COC(=O)c1ccc(CSc2nnc(N)[nH]2)cc1	36 to 46%
Cc1nnc(SCC(=O)c2ccc(C(C)C)cc2)[nH]1	1 to 41%
Cc1ccc(N2C(=O)CC(Sc3nc[nH]n3)C2=O)cc1 (centres undefined)	40 to 56%
COc1ccc(C(=O)CSc2nnc[nH]2)cc1C	1 to 48%
O=Cc1ccc(OCc2ccc(C(=O)O)o2)cc1	40 to 59%
Nc1nnc(SCC(=O)OC2CCCC2)[nH]1	53 to 59%
O=C(Nc1ccccc1)C(=O)Nc1ccccc1	2 to 39%
CN(C)Cc1cc(C(=O)O)no1	2 to 60%
O=C1C(Cl)=C(N2CCCCC2)C(=O)c2ccccc21	12 to 46%
Cc1cccc(OCc2ccc(C(=O)O)o2)c1	1 to 33%
Oc1ccccc1-c1nncn1-c1ccccc1	14 to 46%
O=C(CSc1nnc(-c2ccco2)[nH]1)N1CCOCC1	24 to 40%
Cc1ccc(C(=O)CSc2nnc(-c3ccco3)[nH]2)cc1	24 to 26%
CCn1cnc2sc(C(=O)O)c(C)c2c1=O	7 to 47%
Cc1ccc(S(=O)(=O)Cc2ccc(C(=O)O)o2)cc1	12 to 25%

SMILES	inhibition
CCCOC(=O)CSc1nnc(N)[nH]1	15 to 36%
CN(C)c1cccc(-c2ccc(C(=O)NN)cc2)c1	29 to 56%
O=C(O)c1cc(-c2cccnc2)on1	29 to 33%
Cc1ccc(CSc2nnc(N)[nH]2)cc1	36%
O=C(O)c1ccc(COc2ccc(F)cc2)o1	10 to 16%
O=C(O)c1cscn1	35 to 41%
Nc1ccc(C(=O)c2ccccc2)cc1N	10 to 39%
CCOC(=O)CSc1n[nH]c(-c2ccco2)n1	1 to 51%
CCCN1CC(=O)C(c2nc3ccccc3[nH]2)=C1N	1 to 31%
Nc1nnc(SCCc2ccccc2)[nH]1	14 to 42%
Cc1[nH]nc(C(=O)O)c1-c1ccccc1	2 to 37%
COc1ccccc1-c1cc(C(=O)O)no1	33 to 48%
Nc1ccccc1-c1nc(-c2ccc(F)cc2)no1	1 to 44%
COCCCn1cnc2sc(C(=O)O)c(C)c2c1=O	7 to 22%
Cc1cc(C(=O)O)nn1-c1cccc(Cl)c1	1 to 22%
CC(C)OC(=O)c1ccc(CSc2nnc(N)[nH]2)cc1	59 to 66%
NCc1nc(-c2ccc(F)cc2)no1	62 to 70%
COc1ccc(O)c(C2=NNC(c3ccc(F)cc3)C2)c1 (centres undefined)	26 to 48%
Nc1n[nH]c(SCc2cccc(Br)c2)n1	55 to 64%
COc1ccc(C=O)cc1OCc1ccc(C(=O)O)o1	36 to 65%
Cc1cccn2c(=O)c3cc(C(=O)O)sc3nc12	31 to 36%
NCc1nnc(-c2ccccc2)o1	12 to 13%
